# pIC50: −log10 of the molar value.
# Legend:
# [1] = biological target: Human immunodeficiency virus type 1 integrase (Human immunodeficiency virus 1, UniProt Q7ZJM1); assay: Inhibition of HIV1 recombinant integrase strand transfer activity
# Procedure, shortened: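 Strand transfer by recombinant HIV-1 integrase (0.1 µM) preassembled on immobilized oligonucleotides. Inhibition is relative to a no-inhibitor control run in quadruplicate and averaged, with background subtracted. IC50 given as mean of three experiments with standard deviation.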
# MT4 = assay: Cytotoxicity against human MT4 cells upto 20 uM after 24 hrs; format: cell-based; conditions: mt4, 24 h
# [2] = tested on: Human immunodeficiency virus 1; assay: Antiviral activity against HIV1 3B infected in human MT4 cells assessed as inhibition of replication after 3 days by ELISA; format: functional; conditions: Human immunodeficiency virus 1, 3B, MT4, 72 h; read-out: CIC95
# Liver microsomes [3] = assay: Protein binding in human liver microsomes per 60 mins in absence of NADPH; format: ADME, Microsome; conditions: 1 h
# Procedure, shortened: (§1)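 [14C]-labelled compound incubated with rat or human liver microsomes, with or without NADPH. Irreversibly bound radioactivity expressed as pmol equiv/mg/60 min.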
# Plasma [4] = assay: Protein binding in rat plasma after 24 hrs; format: ADME, cell-free
# Procedure, shortened: (§2)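 [14C]-labelled compound given to rats in vivo. Irreversibly bound radioactivity measured in plasma and liver at 2, 6 and 24 h, expressed as pmol equiv/mg protein.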
# Liver microsomes [5] = assay: Protein binding in rat liver microsomes per 60 mins in presence of NADPH; format: ADME, Microsome; conditions: 1 h; procedure, shortened: as §1
# Liver [6] = assay: Protein binding in rat liver after 2 hrs; format: ADME, tissue-based; procedure, shortened: as §2
# Liver microsomes [7] = assay: Protein binding in rat liver microsomes per 60 mins in absence of NADPH; format: ADME, Microsome; conditions: 1 h; procedure, shortened: as §1
# Plasma [8] = assay: Protein binding in rat plasma after 6 hrs; format: ADME, cell-free; procedure, shortened: as §2
# Liver [9] = assay: Protein binding in rat liver after 24 hrs; format: ADME, tissue-based; procedure, shortened: as §2
# Liver microsomes [10] = assay: Protein binding in human liver microsomes per 60 mins in presence of NADPH; format: ADME, Microsome; conditions: 1 h; procedure, shortened: as §1
# Liver [11] = assay: Protein binding in rat liver after 6 hrs; format: ADME, tissue-based; procedure, shortened: as §2
# Plasma [12] = assay: Protein binding in rat plasma after 2 hrs; format: ADME, cell-free; procedure, shortened: as §2
# Rattus norvegicus = species: Rattus norvegicus; assay: Plasma concentration in rat after 2 to 24 hrs; format: ADME, organism-based; conditions: in vivo
# Procedure, shortened: (§3)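 Rats dosed orally at 10 mg/kg as a solution in 1% aqueous methylcellulose. Plasma sampled through 24 h.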
# [13] = Bioavailability in rat at 10 mg/kg, po; format: ADME, organism-based; conditions: in vivo; procedure, shortened: as §3
# Sequence of Human immunodeficiency virus type 1 integrase (Q7ZJM1 whole entry): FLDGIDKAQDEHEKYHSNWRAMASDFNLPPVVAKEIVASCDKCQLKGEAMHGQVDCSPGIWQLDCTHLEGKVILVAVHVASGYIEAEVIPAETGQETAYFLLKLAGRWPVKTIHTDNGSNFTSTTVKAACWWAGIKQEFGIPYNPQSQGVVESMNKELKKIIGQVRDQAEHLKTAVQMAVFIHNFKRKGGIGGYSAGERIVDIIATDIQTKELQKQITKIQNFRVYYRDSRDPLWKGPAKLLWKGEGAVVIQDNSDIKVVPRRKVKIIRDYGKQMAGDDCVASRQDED
Compound,pIC50 [1],Activity (MT4),IC95 [2] [nM],other results
O=C1c2c(O)c(O)cc(=O)n2CCCN1Cc1ccc(F)cc1,5.98,–,–,–
O=C1c2c(O)c(O)cc(=O)n2CCN1Cc1ccccc1,6.64,Non-toxic,2500,–
O=C1c2[14c](O)[14c](O)cc(=O)n2CCN1Cc1ccc(F)cc1,–,–,–,Activity (Liver microsomes [3]): 15.2 pmolequiv/mg; PPB (Plasma [4]): < 5 pmolequiv/mg; Activity (Liver microsomes [5]): 24.2 pmolequiv/mg; PPB (Liver [6]): < 5 pmolequiv/mg; Activity (Liver microsomes [7]): 24.7 pmolequiv/mg; PPB (Plasma [8]): < 5 pmolequiv/mg; PPB (Liver [9]): < 5 pmolequiv/mg; Activity (Liver microsomes [10]): 19.6 pmolequiv/mg; PPB (Liver [11]): < 5 pmolequiv/mg; PPB (Plasma [12]): < 5 pmolequiv/mg
O=C1c2c(O)c(O)cc(=O)n2CCN1Cc1ccc(F)cc1,7.00,Non-toxic,310,concentration (Rattus norvegicus): 500 nM; bioavailability [13]: 69%
O=c1c2c(O)c(O)cc(=O)n2ccn1Cc1ccc(F)cc1,7.40,–,–,–
O=C1c2c(O)c(O)cc(=O)n2CCN1Cc1cccc(Cl)c1,7.40,Non-toxic,500,–
O=C1c2c(O)c(O)cc(=O)n2CCN1Cc1ccc(F)c(Cl)c1,7.40,Non-toxic,250,–
N#Cc1c(O)c(O)c2n(c1=O)CCN(Cc1ccc(F)cc1)C2=O,7.70,Non-toxic,> 1000,–
O=C1c2c(O)c(O)c(I)c(=O)n2CCN1Cc1ccc(F)cc1,7.70,Non-toxic,> 1000,–
O=C1c2c(O)c(O)cc(=O)n2CCN1Cc1ccccc1Cl,6.43,Non-toxic,> 1000,–
O=C1c2c(O)c(O)cc(=O)n2CCN1Cc1ccc(Cl)cc1,6.42,Non-toxic,1000,–
O=C1c2c(O)c(O)c(Br)c(=O)n2CCN1Cc1ccc(F)cc1,7.52,Non-toxic,1000,–

# From ChEMBL document CHEMBL1137471, “Dihydroxypyridopyrazine-1,6-dione HIV-1 integrase inhibitors” (Bioorg Med Chem Lett, 2007)
